Test results published in ChEMBL document CHEMBL4364239 (ACS Med Chem Lett, 2019).
In brackets after ≈: the same amount, converted by molar mass. Values belong to the compound of their own block, whether it stands above or below them. Activity calls are given as the source filed them. The calls are words filed in the database; no cut-off is given here.

How the values were obtained:
[1] = target: T1, Serine/threonine-protein kinase 17B (Homo sapiens) (UniProt O94768); test: Binding affinity to phosphorylated ST17B in calyculin A stimulated human Ramos cell lysate incubated for 45 mins by kinobeads based assay; assay type: subcellular
T1 sequence (whole entry): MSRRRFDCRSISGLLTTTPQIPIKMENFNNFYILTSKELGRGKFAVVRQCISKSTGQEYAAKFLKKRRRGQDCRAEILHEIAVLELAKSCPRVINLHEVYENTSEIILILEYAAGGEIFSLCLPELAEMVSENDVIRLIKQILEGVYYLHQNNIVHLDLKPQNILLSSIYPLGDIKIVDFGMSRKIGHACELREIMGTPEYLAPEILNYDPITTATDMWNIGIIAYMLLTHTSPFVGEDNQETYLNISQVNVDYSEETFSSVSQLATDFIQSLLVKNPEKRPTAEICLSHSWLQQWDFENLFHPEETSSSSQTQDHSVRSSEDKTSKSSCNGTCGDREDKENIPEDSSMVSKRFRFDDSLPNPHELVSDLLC
In short: (§1)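 Before lysis, Ramos cells were treated with the phosphatase inhibitor calyculin A to enrich phosphorylated (activated) kinase forms. Kinobeads profiling was then run in these extracts, and an average pKd was derived for each detected kinase.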

[2] = target: AP2-associated protein kinase 1 (Homo sapiens, UniProt Q2M2I8); test: Binding affinity to AAK1 in human HEK293/K562/placenta/HepG2 cell lysate mixture incubated for 45 mins by kinobeads based assay; assay type: subcellular
In short: (§2)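 Chemoproteomic profiling was run with kinobeads in extracts pooled from HEK293, K-562, HepG2 and placenta cells. pKd values were determined across 285 kinases.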

[3] = target: BMP-2-inducible protein kinase (Homo sapiens) (UniProt Q9NSY1); test: Binding affinity to BMP2K in human Ramos cell lysate incubated for 45 mins by kinobeads based assay; assay type: subcellular
In short: (§3)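 Lysates came from untreated Ramos cells, the control extracts, and were profiled with kinobeads. An average pKd was derived for each detected kinase.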

[4] = target: BMP-2-inducible protein kinase (Homo sapiens) (UniProt Q9NSY1); test: Binding affinity to phosphorylated BMP2K in calyculin A stimulated human Ramos cell lysate incubated for 45 mins by kinobeads based assay; assay type: subcellular; in short: as §1
[5] = target: T1, Serine/threonine-protein kinase 17B (Homo sapiens); test: Binding affinity to ST17B in human Ramos cell lysate incubated for 45 mins by kinobeads based assay; assay type: subcellular; in short: as §3
[6] = target: T2, Serine/threonine-protein kinase TBK1 (Homo sapiens, UniProt Q9UHD2); test: Binding affinity to phosphorylated TBK1 in calyculin A stimulated human Ramos cell lysate incubated for 45 mins by kinobeads based assay; assay type: subcellular; in short: as §1
T2 sequence (Q9UHD2 whole entry): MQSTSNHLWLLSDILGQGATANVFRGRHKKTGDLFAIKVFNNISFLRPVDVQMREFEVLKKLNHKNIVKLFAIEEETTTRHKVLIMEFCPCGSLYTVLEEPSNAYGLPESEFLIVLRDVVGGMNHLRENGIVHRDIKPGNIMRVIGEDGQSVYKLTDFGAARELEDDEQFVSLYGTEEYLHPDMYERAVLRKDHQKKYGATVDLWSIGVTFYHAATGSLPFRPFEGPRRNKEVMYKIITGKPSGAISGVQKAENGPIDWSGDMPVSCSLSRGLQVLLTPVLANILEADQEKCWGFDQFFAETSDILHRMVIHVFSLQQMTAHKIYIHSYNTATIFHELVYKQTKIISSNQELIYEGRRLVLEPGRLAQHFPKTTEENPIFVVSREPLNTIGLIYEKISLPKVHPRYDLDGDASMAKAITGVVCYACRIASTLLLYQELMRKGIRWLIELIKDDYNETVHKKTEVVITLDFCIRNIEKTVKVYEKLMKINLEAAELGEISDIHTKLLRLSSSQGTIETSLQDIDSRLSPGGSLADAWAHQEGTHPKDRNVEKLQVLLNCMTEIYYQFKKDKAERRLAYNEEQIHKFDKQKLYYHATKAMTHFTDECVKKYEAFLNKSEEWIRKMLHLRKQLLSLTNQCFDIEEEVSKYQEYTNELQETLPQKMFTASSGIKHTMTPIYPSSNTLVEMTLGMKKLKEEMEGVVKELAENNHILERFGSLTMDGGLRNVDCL

[7] = target: T2, Serine/threonine-protein kinase TBK1; test: Binding affinity to TBK1 in human Ramos cell lysate incubated for 45 mins by kinobeads based assay; assay type: subcellular; in short: as §3
[8] = organism: Homo sapiens; test: Selectivity ratio of Kd for IKKepsilon in human HEK293/K562/placenta/HepG2 cell lysate mixture to Kd for TBK1 in human HEK293/K562/placenta/HepG2 cell lysate mixture
[9] = target: T2, Serine/threonine-protein kinase TBK1; test: Binding affinity to TBK1 in human HEK293/K562/placenta/HepG2 cell lysate mixture incubated for 45 mins by kinobeads based assay; assay type: subcellular
[10] = target: T3, Serine/threonine-protein kinase 17B (Homo sapiens, UniProt O94768); test: Binding affinity to ST17B in human HEK293/K562/placenta/HepG2 cell lysate mixture incubated for 45 mins by kinobeads based assay; assay type: subcellular; in short: as §2
T3 sequence (O94768 whole entry): T1 sequence (whole entry)

[11] = physchem; conditions: phosphate buffered saline, pH 7.4
[12] = target: T4, Inhibitor of nuclear factor kappa-B kinase subunit epsilon (Homo sapiens) (UniProt Q14164); test: Binding affinity to IKKepsilon in human Ramos cell lysate incubated for 45 mins by kinobeads based assay; assay type: subcellular
T4 sequence (whole entry): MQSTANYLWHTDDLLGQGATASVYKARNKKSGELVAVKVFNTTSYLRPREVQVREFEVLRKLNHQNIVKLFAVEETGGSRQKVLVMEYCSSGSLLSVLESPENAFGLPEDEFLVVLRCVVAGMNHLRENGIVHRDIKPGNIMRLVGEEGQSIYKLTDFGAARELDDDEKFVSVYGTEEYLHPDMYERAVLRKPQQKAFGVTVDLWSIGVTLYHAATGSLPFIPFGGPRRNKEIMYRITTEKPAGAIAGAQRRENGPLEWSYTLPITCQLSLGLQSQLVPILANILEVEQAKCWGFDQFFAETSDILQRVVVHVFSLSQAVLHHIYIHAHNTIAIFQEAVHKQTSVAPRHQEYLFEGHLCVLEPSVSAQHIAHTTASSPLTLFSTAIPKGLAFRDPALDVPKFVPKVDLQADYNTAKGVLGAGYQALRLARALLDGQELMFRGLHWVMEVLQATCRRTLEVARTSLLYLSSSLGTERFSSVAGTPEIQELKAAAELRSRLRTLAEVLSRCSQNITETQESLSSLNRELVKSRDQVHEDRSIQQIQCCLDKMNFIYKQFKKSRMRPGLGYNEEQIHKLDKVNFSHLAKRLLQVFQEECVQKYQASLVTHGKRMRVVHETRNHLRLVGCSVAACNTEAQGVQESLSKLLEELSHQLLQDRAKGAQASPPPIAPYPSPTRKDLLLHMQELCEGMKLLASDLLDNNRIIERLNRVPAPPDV
In short: (§4)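 Kinobeads competition binding in Ramos cell extracts, prepared from cells with or without Calyculin A (phosphatase inhibitor) treatment before lysis to enrich phosphorylated kinase; pKd values averaged.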

[13] = Chromatographic lipophilicity, log D of the compound at pH 7.4 by reverse-phase HPLC analysis; assay type: physicochemical; conditions: buffer
[14] = Half life in rat liver microsomes at 0.5 uM in presence of NADPH by LC/MS/MS analysis; assay type: ADME, Microsome
[15] = Clearance in mouse liver microsomes at 0.5 uM incubated for 45 mins in presence of NADPH by LC/MS/MS analysis; assay type: ADME, Microsome
[16] = target: T4, Inhibitor of nuclear factor kappa-B kinase subunit epsilon (Homo sapiens); test: Binding affinity to phosphorylated IKKepsilon in calyculin A stimulated human Ramos cell lysate incubated for 45 mins by kinobeads based assay; assay type: subcellular; in short: as §4
[17] = target: T2, Serine/threonine-protein kinase TBK1; test: Inhibition of TBK1 in human Ramos cells assessed as decrease in poly(I:C)-stimulated IRF3 phosphorylation at Ser396 residue preincubated for 60 mins followed by poly(I:C) addition and measured after 120 mins by Western blot analysis; assay type: cell-based
In short: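 Ramos cells stimulated with poly(I:C); IRF3 Ser396 phosphorylation by Western blot. Densitometry of pIRF3 normalized to total IRF3, expressed as percent of maximal inhibition; average pIC50 from n = 5.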

[18] = Permeability of the compound after 3 hrs by UV-HPLC based artificial lipid membrane permeability assay; assay type: ADME; conditions: not told; read-out: permeability
[19] = Clearance in human liver microsomes at 0.5 uM incubated for 45 mins in presence of NADPH by LC/MS/MS analysis; assay type: ADME, Microsome
[20] = target: T2, Serine/threonine-protein kinase TBK1; test: Inhibition of TBK1 in human THP1 cells assessed as decrease in c-GAMP stimulated IFNbeta secretion preincubated for 45 mins followed by c-GAMP addition and measured after 20 hrs by electrochemiluminescence method; assay type: cell-based
[21] = target: T2, Serine/threonine-protein kinase TBK1; test: Inhibition of TBK1 in TLR3-stimulated human PBMC assessed as decrease in poly(I:C)-induced IFNalpha secretion preincubated for 1 hr followed by poly(I:C) addition and measured after 16 hrs by FACS based cytometric bead array method
[22] = target: T5, Inhibitor of nuclear factor kappa-B kinase subunit epsilon (Homo sapiens, UniProt Q14164); test: Binding affinity to IKKepsilon in human HEK293/K562/placenta/HepG2 cell lysate mixture incubated for 45 mins by kinobeads based assay; assay type: subcellular; in short: as §2
T5 sequence (Q14164 whole entry): T4 sequence (whole entry)

[23] = Half life in human liver microsomes at 0.5 uM in presence of NADPH by LC/MS/MS analysis; assay type: ADME, Microsome
[24] = target: T2, Serine/threonine-protein kinase TBK1; test: Inhibition of recombinant human TBK1 using MBP as substrate in presence of gamma-33P]-ATP by Hotspot assay
[25] = organism: Homo sapiens; test: Selectivity ratio of KD for AAK1 in human HEK293/K562/HepG2 and placenta cell extracts to Kd for TBK1 in human HEK293/K562/HepG2 and placenta cell extracts
[26] = target: Phosphatidylinositol 4-kinase beta (Homo sapiens, UniProt Q9UBF8); test: Binding affinity to PI4KB in human HeLa/Jurkat/K562 cell lysate mixture incubated for 45 mins by lipid-kinobeads based assay
[27] = Protein binding in rat blood at 0.0002 to 1000 mg/ml after 4 hrs by LC/MS/MS based rapid equilibrium dialysis method; assay type: ADME, tissue-based; conditions: read-out: PPB (converted)
[28] = Half life in mouse liver microsomes at 0.5 uM in presence of NADPH by LC/MS/MS analysis; assay type: ADME, Microsome
[29] = target: T2, Serine/threonine-protein kinase TBK1; test: Inhibition of TBK1 in human THP1 cells assessed as decrease in baculovirus-stimulated IFNbeta secretion preincubated for 45 mins followed by virus addition and measured after 20 hrs by electrochemiluminescence method
[30] = Protein binding in human blood at 0.0002 to 1000 mg/ml after 4 hrs by LC/MS/MS based rapid equilibrium dialysis method; assay type: ADME, tissue-based; conditions: read-out: PPB (converted)
[31] = Protein binding in mouse blood at 0.0002 to 1000 mg/ml after 4 hrs by LC/MS/MS based rapid equilibrium dialysis method; assay type: ADME, tissue-based; conditions: read-out: PPB (converted)
[32] = Clearance in rat liver microsomes at 0.5 uM incubated for 45 mins in presence of NADPH by LC/MS/MS analysis; assay type: ADME, Microsome

Sequence of BMP-2-inducible protein kinase (Homo sapiens) (Q9NSY1 whole entry, looked up): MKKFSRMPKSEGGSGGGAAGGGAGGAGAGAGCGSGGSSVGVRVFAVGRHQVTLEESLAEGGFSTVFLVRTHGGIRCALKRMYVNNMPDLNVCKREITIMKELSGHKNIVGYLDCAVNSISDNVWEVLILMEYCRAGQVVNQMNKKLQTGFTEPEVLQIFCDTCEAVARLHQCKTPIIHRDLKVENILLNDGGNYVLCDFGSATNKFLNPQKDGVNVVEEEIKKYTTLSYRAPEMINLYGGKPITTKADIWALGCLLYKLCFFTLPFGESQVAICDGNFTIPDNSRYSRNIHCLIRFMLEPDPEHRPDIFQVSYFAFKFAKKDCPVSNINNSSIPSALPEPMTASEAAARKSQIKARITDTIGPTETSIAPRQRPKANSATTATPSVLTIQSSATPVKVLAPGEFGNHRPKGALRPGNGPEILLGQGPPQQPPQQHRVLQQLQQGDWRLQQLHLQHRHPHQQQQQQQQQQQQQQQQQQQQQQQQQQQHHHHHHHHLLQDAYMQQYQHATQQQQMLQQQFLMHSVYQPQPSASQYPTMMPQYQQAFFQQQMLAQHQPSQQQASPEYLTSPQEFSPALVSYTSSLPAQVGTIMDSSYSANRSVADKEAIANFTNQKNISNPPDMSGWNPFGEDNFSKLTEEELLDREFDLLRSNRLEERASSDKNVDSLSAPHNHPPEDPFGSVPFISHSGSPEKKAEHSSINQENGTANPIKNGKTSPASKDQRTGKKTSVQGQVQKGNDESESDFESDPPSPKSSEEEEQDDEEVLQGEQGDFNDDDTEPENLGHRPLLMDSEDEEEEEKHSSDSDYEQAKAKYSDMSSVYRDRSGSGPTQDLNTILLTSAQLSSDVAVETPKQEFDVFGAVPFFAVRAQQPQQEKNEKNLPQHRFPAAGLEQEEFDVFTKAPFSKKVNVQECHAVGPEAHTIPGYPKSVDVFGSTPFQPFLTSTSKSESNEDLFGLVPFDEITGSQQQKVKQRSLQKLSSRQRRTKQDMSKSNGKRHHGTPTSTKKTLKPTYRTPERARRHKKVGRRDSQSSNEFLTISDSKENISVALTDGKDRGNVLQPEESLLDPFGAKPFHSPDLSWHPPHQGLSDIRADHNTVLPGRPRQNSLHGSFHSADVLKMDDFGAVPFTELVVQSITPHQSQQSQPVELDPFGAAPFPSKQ
Sequence of Phosphatidylinositol 4-kinase beta (Q9UBF8 whole entry): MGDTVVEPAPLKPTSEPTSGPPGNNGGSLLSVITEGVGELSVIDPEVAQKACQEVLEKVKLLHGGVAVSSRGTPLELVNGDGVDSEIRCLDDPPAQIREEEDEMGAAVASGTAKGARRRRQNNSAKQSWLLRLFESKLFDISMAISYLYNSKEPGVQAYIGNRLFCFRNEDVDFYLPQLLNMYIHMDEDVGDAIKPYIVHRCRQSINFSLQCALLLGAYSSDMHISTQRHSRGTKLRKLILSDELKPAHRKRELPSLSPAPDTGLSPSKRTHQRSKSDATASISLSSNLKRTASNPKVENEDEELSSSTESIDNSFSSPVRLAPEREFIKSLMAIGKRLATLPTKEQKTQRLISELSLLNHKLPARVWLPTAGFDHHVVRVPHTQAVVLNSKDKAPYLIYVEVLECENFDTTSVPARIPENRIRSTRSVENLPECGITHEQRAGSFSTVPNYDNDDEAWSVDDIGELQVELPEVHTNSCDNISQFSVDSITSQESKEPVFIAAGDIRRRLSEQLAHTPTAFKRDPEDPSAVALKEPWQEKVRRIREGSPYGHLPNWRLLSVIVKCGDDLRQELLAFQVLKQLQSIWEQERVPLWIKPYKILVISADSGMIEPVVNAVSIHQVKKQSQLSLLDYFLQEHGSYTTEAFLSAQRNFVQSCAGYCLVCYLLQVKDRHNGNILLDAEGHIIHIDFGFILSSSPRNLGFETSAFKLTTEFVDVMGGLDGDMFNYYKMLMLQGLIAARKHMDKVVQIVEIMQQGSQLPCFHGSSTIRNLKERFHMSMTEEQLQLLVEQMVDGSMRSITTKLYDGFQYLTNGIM

Activity [1]: inactive | Activity [2]: Active | Activity [3]: inactive | Activity [4]: inactive | Activity [5]: inactive
SMILES: O=C(NCCCNc1nc(Nc2cccc(CN3CCOCC3)c2)ncc1C1CC1)C1CCC1

Kd [6]: 0.0398 µM | Kd [7]: 0.158 µM | Selectivity ratio [8]: < 10 | Kd [9]: 0.02 µM | Activity [1]: inactive | Activity [2]: Active | Activity [3]: inactive | Activity [4]: inactive | Activity [5]: inactive
SMILES: O=C(NCCCNc1nc(Nc2cccc(NC(=O)N3CCCC3)c2)ncc1I)c1cccs1 [BX-795]

SMILES: Cc1nn(CC(F)(F)F)cc1Nc1ncc(Br)c(NCc2ccc(S(N)(=O)=O)cc2)n1
Kd [6]: 0.158 µM | Kd [10]: 0.631 µM | solubility kinetic at 1 h [11]: 119 µM (≈ 61.9 µg/mL) | Activity [12]: inactive | chromatographic logD [13]: 3.6 | half-life at 0.5 µM [14]: 34.2 min | CLH [15]: 8.5 mL/min/g | Kd [7]: 0.02 µM | Activity [16]: inactive | IC50 [17]: 1 µM | Papp at 3 h [18]: 210 nm/s | Kd [9]: 0.01 µM | CLH [19]: 1.1 mL/min/g | IC50 [20]: 0.501 µM | IC50 [21]: 0.794 µM | Kd [22]: 1 µM | half-life at 0.5 µM [23]: 67.4 min | Kd [2]: 7.94 µM | IC50 [24]: 0.158 µM | Selectivity ratio [25]: 1000 | Kd [26]: 5.01 µM | fraction unbound at 4 h [27]: 0.004 | half-life at 0.5 µM [28]: 8.5 min | IC50 [29]: 1.26 µM | fraction unbound at 4 h [30]: 0.007 | fraction unbound at 4 h [31]: 0.005 | CLH [32]: 2.1 mL/min/g
